Here are results for 15 compounds from ChEMBL document CHEMBL4118224, “Design and Synthesis of a Novel Series of Orally Bioavailable, CNS-Penetrant, Isoform Selective Phosphoinositide 3-Kinase γ (PI3Kγ) Inhibitors with Potential for the Treatment of Multiple Sclerosis (MS)” (J Med Chem, 2018).

Data set [1] addresses T1, Phosphatidylinositol 4,5-bisphosphate 3-kinase catalytic subunit gamma isoform (Homo sapiens, UniProt P48736). As to the kind of experiment: Inhibition of PI3Kgamma (unknown origin) using PIP2 as substrate after 15 mins in presence of [33P-ATP] by liquid scintillation counting method.
A short description of data set [2]: Intrinsic clearance in human hepatocytes assessed per million cells. As to conditions: read-out: CLH. In kind it is ADME, cell-based, Hepatocyte. An outline of the steps: (§1)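 Intrinsic clearance in rat, dog, monkey and human hepatocytes; units µL/min/M cells.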
The species named for data set [3] is Homo sapiens. Kind of data set: Selectivity ratio of Ki for PI3Kbeta (unknown origin) to Ki for PI3Kgamma (unknown origin).
Data set [4] in a line: Intrinsic clearance in rat hepatocytes assessed per million cells. In kind it is ADME, cell-based, Hepatocyte. As to conditions: read-out: CLH. The method in brief:
as §1

Data set [5] in a line: Clearance in iv dosed rat. The conditions noted are these: in vivo. The data set is classed as ADME, organism-based. An outline of the steps:
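Rat, dog and monkey PK after dosing; clearance in mL/min/Kg.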

The species entered for data set [6] is Homo sapiens. As to the kind of experiment: Selectivity ratio of Ki for PI3Kdelta (unknown origin) to Ki for PI3Kgamma (unknown origin).
The species entered for data set [7] is Homo sapiens. As to the kind of experiment: Selectivity ratio of Ki for PI3Kalpha (unknown origin) to Ki for PI3Kgamma (unknown origin).
Data set [8] concerns the target T1, Phosphatidylinositol 4,5-bisphosphate 3-kinase catalytic subunit gamma isoform. As to the kind of experiment: Inhibition of PI3Kgamma in human THP1 cells assessed as inhibition of MCP1-induced Akt phosphorylation at […] residue preincubated for 1 hr followed by MCP1 stimulation for 3 mins by FACS analysis. The data set is classed as cell-based. The method in brief:
(§2)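 Akt phosphorylation was induced by MCP-1 in THP-1 cells or in splenocytes.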
A general note: A flow cytometer gives signals particle by particle.

In data set [9] the test system is Mus musculus. Kind of data set: Anti-inflammatory activity in MOG (35 to 55 residues)-induced EAE C57BL/6 mouse model assessed as inhibition of development of clinical symptoms at 1 mg/kg, po qd measured on day 8 post MOG (35 to 55 residues) immunization. The data set is classed as functional, organism-based.
Data set [10] can be described thus: Lipophilicity, log D of the compound at pH 7.4. In kind it is physicochemical. The conditions noted are these: buffer.
Data set [11] concerns MDR1. Kind of data set: Efflux ratio of permeability from basolateral to apical over apical to basolateral side in MDCK cells harboring MDR1. The data set is classed as ADME, cell-based, Canis lupus familiaris. The conditions noted are these: dog. The method in brief:
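MDR1-MDCK monolayers; bidirectional transport. A-B permeability in x10-6 cm/s; efflux taken as the B-A/A-B ratio.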

Data set [12] is described as follows: Half life in iv dosed rat. As to conditions: in vivo. The data set is classed as ADME, organism-based.
For data set [13], the system named is Mus musculus. As to the kind of experiment: Anti-inflammatory activity in MOG (35 to 55 residues)-induced EAE C57BL/6 mouse model assessed as inhibition of development of clinical symptoms at 3 to 30 mg/kg, po bid […]. In kind it is functional, organism-based. The method in brief:
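C57BL6 mice immunized with myelin oligodendrocyte glycoprotein in complete Freund's adjuvant containing Mycobacterium tuberculosis. Oral dosing BID at 3, 10 and 30 mg/Kg began at a clinical score of 0.5-1. Vehicle and positive-control groups were run alongside. Read-out: clinical EAE score plotted against time after onset.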

Data set [14] deals with Phosphatidylinositol-4,5-bisphosphate 3-kinase, catalytic subunit gamma (Rattus norvegicus, UniProt D3ZFJ0). Kind of data set: Inhibition of PI3Kgamma in rat spleenocytes assessed as inhibition of MCP1-induced Akt phosphorylation at […] residue preincubated for 1 hr followed by MCP1 stimulation for 3 mins by FACS analysis. In kind it is cell-based. The method in brief:
as §2

The source made the active and inactive calls. No cut-off for these calls is given here.

T1 sequence (P48736 whole entry, canonical isoform): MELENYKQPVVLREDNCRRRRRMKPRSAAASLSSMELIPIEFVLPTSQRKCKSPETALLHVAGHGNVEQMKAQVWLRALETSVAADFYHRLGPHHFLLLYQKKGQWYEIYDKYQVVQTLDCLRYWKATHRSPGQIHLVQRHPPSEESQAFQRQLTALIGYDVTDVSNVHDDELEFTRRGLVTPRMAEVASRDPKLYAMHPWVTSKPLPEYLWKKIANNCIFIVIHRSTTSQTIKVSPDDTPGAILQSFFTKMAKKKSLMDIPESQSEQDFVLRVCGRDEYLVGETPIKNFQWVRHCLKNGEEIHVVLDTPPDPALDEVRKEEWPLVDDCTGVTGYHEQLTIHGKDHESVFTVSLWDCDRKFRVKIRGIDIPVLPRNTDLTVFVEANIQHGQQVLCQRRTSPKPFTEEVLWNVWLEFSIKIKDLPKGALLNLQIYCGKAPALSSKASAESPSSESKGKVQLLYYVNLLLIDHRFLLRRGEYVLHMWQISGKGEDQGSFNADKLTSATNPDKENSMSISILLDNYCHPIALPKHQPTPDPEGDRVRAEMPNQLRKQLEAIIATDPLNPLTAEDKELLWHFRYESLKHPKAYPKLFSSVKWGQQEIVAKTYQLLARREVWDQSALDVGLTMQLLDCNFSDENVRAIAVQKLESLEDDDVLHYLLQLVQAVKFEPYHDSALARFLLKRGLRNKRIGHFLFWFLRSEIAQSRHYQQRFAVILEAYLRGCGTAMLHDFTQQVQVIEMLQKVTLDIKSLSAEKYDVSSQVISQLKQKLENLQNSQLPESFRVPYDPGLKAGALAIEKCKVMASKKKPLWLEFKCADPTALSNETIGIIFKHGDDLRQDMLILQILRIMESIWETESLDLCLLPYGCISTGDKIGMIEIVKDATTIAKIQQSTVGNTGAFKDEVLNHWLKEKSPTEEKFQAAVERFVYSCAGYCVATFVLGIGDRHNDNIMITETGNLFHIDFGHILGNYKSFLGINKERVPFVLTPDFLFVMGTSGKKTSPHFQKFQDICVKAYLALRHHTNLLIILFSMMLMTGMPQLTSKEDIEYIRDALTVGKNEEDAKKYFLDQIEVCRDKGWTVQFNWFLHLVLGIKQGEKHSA
Sequence of Phosphatidylinositol-4,5-bisphosphate 3-kinase, catalytic subunit gamma (D3ZFJ0 whole entry): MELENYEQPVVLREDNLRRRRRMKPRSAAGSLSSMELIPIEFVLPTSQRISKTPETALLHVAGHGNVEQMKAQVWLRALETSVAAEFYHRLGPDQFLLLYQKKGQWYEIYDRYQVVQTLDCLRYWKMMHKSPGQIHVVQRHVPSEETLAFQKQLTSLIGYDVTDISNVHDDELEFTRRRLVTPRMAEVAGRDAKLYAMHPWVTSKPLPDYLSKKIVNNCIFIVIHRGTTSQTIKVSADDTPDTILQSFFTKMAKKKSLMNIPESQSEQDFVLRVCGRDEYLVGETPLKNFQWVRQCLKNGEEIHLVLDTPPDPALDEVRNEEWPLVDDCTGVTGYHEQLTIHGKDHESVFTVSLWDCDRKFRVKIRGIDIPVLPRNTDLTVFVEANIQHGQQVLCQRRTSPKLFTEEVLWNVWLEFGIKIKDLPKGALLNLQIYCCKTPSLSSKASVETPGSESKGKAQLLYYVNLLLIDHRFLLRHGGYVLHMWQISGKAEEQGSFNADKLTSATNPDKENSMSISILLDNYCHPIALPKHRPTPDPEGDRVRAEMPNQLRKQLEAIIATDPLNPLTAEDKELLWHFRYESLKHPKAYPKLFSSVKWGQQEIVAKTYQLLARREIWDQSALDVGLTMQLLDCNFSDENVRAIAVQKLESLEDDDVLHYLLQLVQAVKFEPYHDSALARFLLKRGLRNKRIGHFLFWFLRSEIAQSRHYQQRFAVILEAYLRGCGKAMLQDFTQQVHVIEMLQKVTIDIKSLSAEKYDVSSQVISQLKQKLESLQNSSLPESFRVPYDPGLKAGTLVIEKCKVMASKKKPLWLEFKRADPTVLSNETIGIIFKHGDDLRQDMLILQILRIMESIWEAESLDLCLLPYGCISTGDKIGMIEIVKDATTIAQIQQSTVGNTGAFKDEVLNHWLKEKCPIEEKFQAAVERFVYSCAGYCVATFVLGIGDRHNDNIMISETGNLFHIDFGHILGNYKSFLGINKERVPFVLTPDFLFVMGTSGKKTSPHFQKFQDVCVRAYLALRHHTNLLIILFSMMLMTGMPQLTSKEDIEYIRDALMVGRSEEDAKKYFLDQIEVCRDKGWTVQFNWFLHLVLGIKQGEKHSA

For orientation: Ki means the dissociation constant of the complex between target and ligand, obtained from inhibition or displacement. A word on the clearance: it is a measure of how efficiently the substance is removed, as volume per time. A high value points to efficient removal. As for `COc1cc(-c2ccc3c(c2)CN(c2cccc(CC#N)c2)C3=O)cnc1OC`, the Ki in [1] came out at 35 nM. For the same compound, the values for the hepatocyte CLint in [2] and in data set [4] were 30 µL/min/1e6 cells and 88 µL/min/1e6 cells, respectively. For the same compound, the figures for the Ratio Ki in data set [3], in data set [6] and in data set [7] were 11, 16 and 40, respectively. Besides, the clearance in [5] was 160 mL/min/kg.
Usually IC50 stands for the point on the concentration scale where inhibition reaches its midpoint. As to `COc1cc(-c2ccc3c(n2)CN(c2cnn(CC(F)(F)F)c2)C3=O)cnc1OC`, in [8], the IC50 came to 280 nM. Besides, the inhibitory constant (Ki) in data set [1] was 4 nM.
Take `COc1cc(-c2ccc3c(n2)CN(c2cn[nH]c2)C3=O)cnc1OC`: in data set [1], the Ki stood at 11 nM. Besides, the Ratio Ki amounted to 32 in data set [3], 42 in data set [6] and 34 in [7].
Regarding `COc1cc(-c2ccc3c(n2)CN(c2cnn(CC#N)c2)C3=O)cnc1OC`, the Ki in data set [1] lay in the range of 3 to 4 nM.
As to `CCn1cc(N2Cc3nc(-c4cnc(OC)c(OC)c4)ccc3C2=O)cn1`, in [1], the Ki was 8 nM. Moreover, the Ratio Ki in [3] amounted to 39; in data set [6] it was 14; in data set [7] it was 25.
With `CCCCCCCCc1ccc(CCC(N)(CO)CO)cc1`, in data set [9], the result was Active.
Turning to `COc1cc(-c2ccc3c(n2)CN(c2cnn(C(C)(C)C#N)c2)C3=O)cnc1OC`, in data set [1], the Ki stood at 28 nM. The Ratio Ki in data set [3] came to 25; in data set [6], 10; in data set [7], 15.
Turning to `COc1cc(-c2ccc3c(n2)CN(c2cnn(CCC#N)c2)C3=O)cnc1OC`, the Ki in data set [1] came out at 20 nM. The results for the Ratio Ki in [3], in data set [6] and in data set [7] were 10, 4 and 11, respectively.
Usually logD stands for lipophilicity at a set pH, counting ionised and neutral species. A low value points to a more hydrophilic compound. Turning to `COc1ccc(-c2ccc3c(c2)CN(c2cccc(CC#N)c2)C3=O)cc1OC`, the logD in data set [10] came out at 4.1. Moreover, the inhibition constant (Ki) in data set [1] was 160 nM. For the same compound, the figures for the hepatocyte CLint in [2] and in data set [4] were 26 µL/min/1e6 cells and 111 µL/min/1e6 cells, respectively. Further, the Ratio Ki was greater than 25 in [3], 7 in [6] and greater than 25 in [7]. This compound also displayed a clearance in data set [5] of 116 mL/min/kg.
As to `COc1cc(-c2ccc3c(n2)CN(c2cnn(CC(F)F)c2)C3=O)cnc1OC`, the Ki in data set [1] came out at 9 nM. For the same compound, the Ratio Ki in data set [3] turned out to be 12; in data set [6], 5; in data set [7] it was 22.
As a reminder, the efflux ratio is the permeability from basolateral to apical divided by that in the opposite direction, in the common usage. In the case of `COc1cc(-c2ccc3c(n2)CN(c2cnn(C)c2)C3=O)cnc1OC`, the Ki in [1] turned out to be 60 nM. For the same compound, the Ratio Ki is 9 in [3], 3 in [6] and 5 in [7]. Also, the efflux ratio in data set [11] was determined as 2.5.
What is called half-life is how long it takes for the measured level to halve. High values mean slow loss, low ones fast loss. `COc1cc(-c2ccc3c(n2)C(C)(C)N(c2cnn(CC(F)(F)F)c2)C3=O)cnc1OC`: the IC50 in data set [8] amounted to 340 nM. Besides, the Ki in [1] is 11 nM. In addition, the half-life in data set [12] was 6.6 h. For the same compound, the Ratio Ki in data set [3] came out at 12; in data set [6], 10; in [7] it was 33. This compound came in with a clearance in data set [5] of 6.3 mL/min/kg.
On to `COc1cc(-c2ccc3c(n2)[C@@H](C)N(c2cnn(CC(F)(F)F)c2)C3=O)cnc1OC`, for which, in [13], the result was Active. For the same compound, the IC50 in data set [14] was found to be 210 nM.
As to `COc1cc(-c2ccc3c(c2)CN(c2cnn(CC#N)c2)C3=O)cnc1OC`, in data set [1], the Ki was found to be 6 nM. Moreover, the results for the Ratio Ki in [3], in data set [6] and in data set [7] were 27, 17 and 51, respectively. The compound also registered a clearance in data set [5] of 56 mL/min/kg.
Take `C#CCn1cc(N2Cc3nc(-c4cnc(OC)c(OC)c4)ccc3C2=O)cn1`: in data set [1], the Ki came to 9 nM. For the same compound, the Ratio Ki in data set [3] was found to be 25; in [6] it was 12; in data set [7], 11.
